Test results published in ChEMBL document CHEMBL5143722, “Antimicrobial Peptides against Multidrug-Resistant Pseudomonas aeruginosa Biofilm from Cystic Fibrosis Patients” (J Med Chem, 2022).
Calls of active or inactive are those of the source. The rule behind the calls is not given here.

How the values were obtained:
Pseudomonas aeruginosa [1] = test: Antibiofilm activity against Pseudomonas aeruginosa clinical isolate 629 assessed as inhibition of biofilm formation at sub-inhibitory concentration incubated for 24 hrs by crystal violet staining based microtiter plate method; type: functional, organism-based
Procedure, shortened: (§1)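 Washed overnight cultures in BM2 medium at 1 × 10^6 CFU/mL with 2-fold serial peptide dilutions in a U-bottom 96-well plate. Incubated 24 h at 37 °C without agitation. Unattached cells washed off, then 0.1% crystal violet stain read at 590 nm. No-bacteria blanks. Biomass expressed as % of untreated biofilm. At least three biological repeats.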

Pseudomonas aeruginosa [2] = test: Antibiofilm activity against Pseudomonas aeruginosa clinical isolate 25 assessed as inhibition of biofilm formation at sub-inhibitory concentration incubated for 24 hrs by crystal violet staining based microtiter plate method; type: functional, organism-based; procedure, shortened: as §1
Pseudomonas aeruginosa [3] = test: Induction of biofilm degradation of Pseudomonas aeruginosa clinical isolate 629 at 50 uM incubated for 1 hr by crystal violet staining analysis relative to control; type: functional
Procedure, shortened: (§2)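 Bacteria at 1 × 10^6 CFU/mL in BM2 grown static at 37 °C for 24 h to form biofilm. Wells rinsed of unattached cells, then exposed for 1 h to serial peptide dilutions (1.56–50 μM). Washed, stained with 0.1% crystal violet, A590 read. Biomass given as % of untreated biofilm; no-bacteria wells as blanks. At least three biological repeats.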

Pseudomonas aeruginosa [4] = test: Inhibition of biofilm formation of Pseudomonas aeruginosa clinical isolate 24 derived from cystic fibrosis patient sputum at 0.09 to 3.12 uM by crystal violet based staining analysis; type: functional, organism-based; settings: dose 0.09-3.12 µM
Procedure, shortened: (§3)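 CF patient sputum diluted 10-fold with BM2, bacteria added with serial peptide dilutions starting from the highest MIC per isolate. Inoculum suspension 1 × 10^6 CFU/mL. Incubated 24 h at 37 °C without agitation. Unattached cells washed away, then 0.1% crystal violet staining and A590. Biomass given as % of untreated, with no-bacteria blanks.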

Pseudomonas aeruginosa [5] = test: Antibiofilm activity against Pseudomonas aeruginosa clinical isolate 71 assessed as inhibition of biofilm formation at sub-inhibitory concentration incubated for 24 hrs by crystal violet staining based microtiter plate method; type: functional, organism-based; procedure, shortened: as §1
Pseudomonas aeruginosa [6] = test: Induction of biofilm degradation of Pseudomonas aeruginosa clinical isolate 24 incubated for 1 hr by crystal violet staining analysis relative to control; type: functional; settings: dose 50.0 µM; procedure, shortened: as §2
Pseudomonas aeruginosa [7] = test: Induction of biofilm degradation of Pseudomonas aeruginosa clinical isolate 53 at sub MIC concentration incubated for 1 hr by crystal violet staining analysis; type: functional; procedure, shortened: as §2
Pseudomonas aeruginosa [8] = test: Induction of biofilm degradation of Pseudomonas aeruginosa clinical isolate 72 at 50 uM incubated for 1 hr by crystal violet staining analysis relative to control; type: functional; procedure, shortened: as §2
Pseudomonas aeruginosa [9] = test: Induction of biofilm degradation of Pseudomonas aeruginosa clinical isolate 53 at 50 uM incubated for 1 hr by crystal violet staining analysis relative to control; type: functional; procedure, shortened: as §2
Pseudomonas aeruginosa [10] = test: Induction of biofilm degradation of Pseudomonas aeruginosa clinical isolate 24 at sub MIC concentration incubated for 1 hr by crystal violet staining analysis; type: functional; procedure, shortened: as §2
Pseudomonas aeruginosa [11] = test: Inhibition of biofilm formation of Pseudomonas aeruginosa clinical isolate 82 derived from cystic fibrosis patient sputum at 0.09 to 3.12 uM by crystal violet based staining analysis; type: functional, organism-based; settings: dose 0.09-3.12 µM; procedure, shortened: as §3
Pseudomonas aeruginosa [12] = test: Induction of biofilm degradation of Pseudomonas aeruginosa PAO1 at 50 uM incubated for 1 hr by crystal violet staining analysis relative to control; type: functional; procedure, shortened: as §2
Pseudomonas aeruginosa [13] = test: Induction of biofilm degradation of Pseudomonas aeruginosa clinical isolate 46 at 50 uM incubated for 1 hr by crystal violet staining analysis relative to control; type: functional; procedure, shortened: as §2
Pseudomonas aeruginosa [14] = test: Antibiofilm activity against Pseudomonas aeruginosa clinical isolate 99 assessed as inhibition of biofilm formation at sub-inhibitory concentration incubated for 24 hrs by crystal violet staining based microtiter plate method; type: functional, organism-based; procedure, shortened: as §1
Pseudomonas aeruginosa [15] = test: Antibiofilm activity against Pseudomonas aeruginosa clinical isolate 25 assessed as inhibition of biofilm formation at MIC incubated for 24 hrs by crystal violet staining based microtiter plate method; type: functional, organism-based; procedure, shortened: as §1
Pseudomonas aeruginosa [16] = test: Induction of biofilm degradation of Pseudomonas aeruginosa clinical isolate 82 at 50 uM incubated for 1 hr by crystal violet staining analysis relative to control; type: functional; procedure, shortened: as §2
Pseudomonas aeruginosa [17] = test: Induction of biofilm degradation of Pseudomonas aeruginosa clinical isolate 71 at 50 uM incubated for 1 hr by crystal violet staining analysis relative to control; type: functional; procedure, shortened: as §2
Pseudomonas aeruginosa [18] = test: Induction of biofilm degradation of Pseudomonas aeruginosa clinical isolate 995 at 50 uM incubated for 1 hr by crystal violet staining analysis relative to control; type: functional; procedure, shortened: as §2
Pseudomonas aeruginosa [19] = test: Inhibition of biofilm formation of Pseudomonas aeruginosa PAO1 in patient derived CF-sputum at 0.09 to 3.12 uM by crystal violet based staining analysis; type: functional, organism-based; settings: dose 0.09-3.12 µM; procedure, shortened: as §3
Pseudomonas aeruginosa [20] = test: Antibiofilm activity against Pseudomonas aeruginosa clinical isolate 53 assessed as inhibition of biofilm formation at sub-inhibitory concentration incubated for 24 hrs by crystal violet staining based microtiter plate method; type: functional, organism-based; procedure, shortened: as §1
Pseudomonas aeruginosa [21] = test: Induction of biofilm degradation of Pseudomonas aeruginosa clinical isolate 251 at 50 uM incubated for 1 hr by crystal violet staining analysis; type: functional; procedure, shortened: as §2
Pseudomonas aeruginosa [22] = test: Induction of biofilm degradation of Pseudomonas aeruginosa clinical isolate 172 at 50 uM incubated for 1 hr by crystal violet staining analysis relative to control; type: functional; procedure, shortened: as §2
Pseudomonas aeruginosa [23] = test: Antibiofilm activity against Pseudomonas aeruginosa clinical isolate 24 assessed as inhibition of biofilm formation at sub-inhibitory concentration incubated for 24 hrs by crystal violet staining based microtiter plate method; type: functional, organism-based; procedure, shortened: as §1
Pseudomonas aeruginosa [24] = test: Inhibition of biofilm formation of Pseudomonas aeruginosa clinical isolate 24 derived from cystic fibrosis patient sputum at 0.78 to 25 uM by crystal violet based staining analysis; type: functional, organism-based; settings: dose 0.78-25 µM; procedure, shortened: as §3
Pseudomonas aeruginosa [25] = test: Induction of biofilm degradation of Pseudomonas aeruginosa clinical isolate 40 at 50 uM incubated for 1 hr by crystal violet staining analysis relative to control; type: functional; procedure, shortened: as §2
Pseudomonas aeruginosa [26] = test: Induction of biofilm degradation of Pseudomonas aeruginosa clinical isolate 238 at 50 uM incubated for 1 hr by crystal violet staining analysis relative to control; type: functional; procedure, shortened: as §2
Pseudomonas aeruginosa [27] = test: Induction of biofilm degradation of Pseudomonas aeruginosa clinical isolate 40 at sub MIC concentration incubated for 1 hr by crystal violet staining analysis; type: functional; procedure, shortened: as §2
Pseudomonas aeruginosa [28] = test: Induction of biofilm degradation of Pseudomonas aeruginosa clinical isolate 59 at <12.5 uM incubated for 1 hr by crystal violet staining analysis; type: functional; procedure, shortened: as §2
Pseudomonas aeruginosa [29] = test: Induction of biofilm degradation of Pseudomonas aeruginosa clinical isolate 29 at 50 uM incubated for 1 hr by crystal violet staining analysis relative to control; type: functional; procedure, shortened: as §2
Pseudomonas aeruginosa [30] = test: Induction of biofilm degradation of Pseudomonas aeruginosa clinical isolate 99 at 50 uM incubated for 1 hr by crystal violet staining analysis relative to control; type: functional; procedure, shortened: as §2
Pseudomonas aeruginosa [31] = test: Induction of biofilm degradation of Pseudomonas aeruginosa clinical isolate 52 at 50 uM incubated for 1 hr by crystal violet staining analysis relative to control; type: functional; procedure, shortened: as §2
Pseudomonas aeruginosa [32] = test: Antibiofilm activity against Pseudomonas aeruginosa clinical isolate 46 assessed as inhibition of biofilm formation at sub-inhibitory concentration incubated for 24 hrs by crystal violet staining based microtiter plate method; type: functional, organism-based; procedure, shortened: as §1
Pseudomonas aeruginosa [33] = test: Induction of biofilm degradation of Pseudomonas aeruginosa clinical isolate 25 at 50 uM incubated for 1 hr by crystal violet staining analysis relative to control; type: functional; procedure, shortened: as §2
Pseudomonas aeruginosa [34] = test: Antibiofilm activity against Pseudomonas aeruginosa clinical isolate 72 assessed as inhibition of biofilm formation at sub-inhibitory concentration incubated for 24 hrs by crystal violet staining based microtiter plate method; type: functional, organism-based; procedure, shortened: as §1
Pseudomonas aeruginosa [35] = test: Antibiofilm activity against Pseudomonas aeruginosa clinical isolate 82 in basal medium 2 at 12.5 to 100 uM incubated for 24 hrs by resazurin staining based microtiter plate method; type: functional, organism-based; settings: dose 12.5-100 µM

| SMILES | inhibition (Pseudomonas aeruginosa [1]) | inhibition (Pseudomonas aeruginosa [2]) | Activity (Pseudomonas aeruginosa [3]) [%] | inhibition (Pseudomonas aeruginosa [4]) | inhibition (Pseudomonas aeruginosa [5]) | Activity (Pseudomonas aeruginosa [6]) [%] | Activity (Pseudomonas aeruginosa [7]) | Activity (Pseudomonas aeruginosa [8]) [%] | Activity (Pseudomonas aeruginosa [9]) [%] | Activity (Pseudomonas aeruginosa [10]) | inhibition (Pseudomonas aeruginosa [11]) | Activity (Pseudomonas aeruginosa [12]) [%] | Activity (Pseudomonas aeruginosa [13]) [%] | inhibition (Pseudomonas aeruginosa [14]) | inhibition (Pseudomonas aeruginosa [15]) | Activity (Pseudomonas aeruginosa [16]) [%] | Activity (Pseudomonas aeruginosa [17]) [%] | Activity (Pseudomonas aeruginosa [18]) [%] | inhibition (Pseudomonas aeruginosa [19]) | inhibition (Pseudomonas aeruginosa [20]) | other results |
| --- | --- | --- | --- | --- | --- | --- | --- | --- | --- | --- | --- | --- | --- | --- | --- | --- | --- | --- | --- | --- | --- |
| CC(C)C[C@H](NC(=O)[C@H](CC(C)C)NC(=O)[C@H](CCCCN)NC(=O)[C@H](CC(C)C)NC(=O)[C@H](CC(C)C)NC(=O)[C@H](CCCCN)NC(=O)[C@H](CCCCN)NC(=O)[C@H](CC(C)C)NC(=O)[C@H](CC(C)C)NC(=O)[C@H](CCCCN)NC(=O)[C@H](CCCCN)NC(=O)[C@H](CC(C)C)NC(=O)[C@H](CC(C)C)NC(=O)[C@H](CCCCN)NC(=O)[C@@H](N)CC(C)C)C(N)=O | Active | Active | 60 | Active | Active | 60 | Active | 60 | 60 | Active | Active | 60 | 60 | Active | Active | 60 | 60 | 60 | Active | Active | Activity (Pseudomonas aeruginosa [21]): 60%; Activity (Pseudomonas aeruginosa [22]): 60%; inhibition (Pseudomonas aeruginosa [23]): Active; inhibition (Pseudomonas aeruginosa [24]): Active; Activity (Pseudomonas aeruginosa [25]): 60%; Activity (Pseudomonas aeruginosa [26]): 60%; Activity (Pseudomonas aeruginosa [27]): Active; Activity (Pseudomonas aeruginosa [28]): Active; Activity (Pseudomonas aeruginosa [29]): 60%; Activity (Pseudomonas aeruginosa [30]): 60%; Activity (Pseudomonas aeruginosa [31]): 60%; inhibition (Pseudomonas aeruginosa [32]): Active; Activity (Pseudomonas aeruginosa [33]): 60%; inhibition (Pseudomonas aeruginosa [34]): Active |
| CC[C@H](C)[C@H](NC(=O)[C@H](CCCCN)NC(=O)[C@H](CCC(=O)O)NC(=O)[C@H](CCCCN)NC(=O)[C@H](CO)NC(=O)[C@H](CCCCN)NC(=O)[C@H](CCCNC(=N)N)NC(=O)[C@H](Cc1ccccc1)NC(=O)[C@H](Cc1ccccc1)NC(=O)[C@H](CC(=O)O)NC(=O)CNC(=O)[C@H](CC(C)C)NC(=O)[C@@H](N)CC(C)C)C(=O)NCC(=O)N[C@@H](CCCCN)C(=O)N[C@@H](CCC(=O)O)C(=O)N[C@@H](Cc1ccccc1)C(=O)N[C@@H](CCCCN)C(=O)N[C@@H](CCCNC(=N)N)C(=O)N[C@H](C(=O)N[C@H](C(=O)N[C@@H](CCC(N)=O)C(=O)N[C@@H](CCCNC(=N)N)C(=O)N[C@H](C(=O)N[C@@H](CCCCN)C(=O)N[C@@H](CC(=O)O)C(=O)N[C@@H](Cc1ccccc1)C(=O)N[C@@H](CC(C)C)C(=O)N[C@@H](CCCNC(=N)N)C(=O)N[C@@H](CC(N)=O)C(=O)N[C@@H](CC(C)C)C(=O)N[C@H](C(=O)N1CCC[C@H]1C(=O)N[C@@H](CCCNC(=N)N)C(=O)N[C@H](C(=O)N[C@@H](CCC(=O)O)C(=O)N[C@@H](CO)C(N)=O)[C@@H](C)O)C(C)C)[C@@H](C)CC)C(C)C)[C@@H](C)CC | Active | Active | 60 | Active | Active | 60 | Active | 60 | 60 | Active | Active | 60 | 60 | Active | Active | 60 | 60 | 60 | Active | Active | Activity (Pseudomonas aeruginosa [21]): 60%; Activity (Pseudomonas aeruginosa [22]): 60%; inhibition (Pseudomonas aeruginosa [23]): Active; inhibition (Pseudomonas aeruginosa [24]): Active; Activity (Pseudomonas aeruginosa [25]): 60%; Activity (Pseudomonas aeruginosa [35]): Active; Activity (Pseudomonas aeruginosa [26]): 60%; Activity (Pseudomonas aeruginosa [27]): Active; Activity (Pseudomonas aeruginosa [28]): Active; Activity (Pseudomonas aeruginosa [29]): 60%; Activity (Pseudomonas aeruginosa [30]): 60%; Activity (Pseudomonas aeruginosa [31]): 60%; inhibition (Pseudomonas aeruginosa [32]): Active; Activity (Pseudomonas aeruginosa [33]): 60%; inhibition (Pseudomonas aeruginosa [34]): Active |
